# An excerpt weighted towards active compounds, which were near 1.2% of everything screened.
# CAL PDZ FP-1: CAL PDZ peptide-binding inhibitors, primary screen, biochemical, fluorescence polarization, Cer-tagged CAL PDZ, HTS; Golgi-associated PDZ and coiled-coil motif-containing protein (Homo sapiens), Q9HD26; purified CAL PDZ, TMR-peptide fluorescence polarization, 1 h; inhibition, % at 20 µM; actives 0.02% (n = 330,000); AID 504414, 2011;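 active = highest replicate inhibition of at least 40%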;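 also: plate controls were DMSO neutral control wells for no effect and unlabeled competitor peptide control wells for full effect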
#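 Material: tagged CAL PDZ domain; buffer or medium: 25 mM sodium phosphate pH 7.4, 150 mM NaCl, TCEP, IgG, Thesit; compound dosing: single point, 20 µM; schedule: 1 h incubation at room temperature before polarization reading; measured by: FP readout, S and P plane fluorescence; read-out basis: percent inhibition from loss of millipolarization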
# CAL PDZ FP-2: untagged CAL PDZ binding inhibitors, primary screen, biochemical, fluorescence polarization, HTS. Golgi-associated PDZ and coiled-coil motif-containing protein (Homo sapiens), Q9HD26. purified CAL PDZ, TMR-peptide fluorescence polarization, 1 h. inhibition, % at 24.9 µM. actives 0.92% (n = 300,000). AID 602252, 2012;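 active = mean inhibition of at least 30% with at least half of replicates also reaching 30%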;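 also: 0% = DMSO neutral control and 100% = excess unlabeled competitor peptide PRC23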
# CaV13 FRET inh: Primary screen for inhibitors of IQ motif and Ca2+-dependent inactivation inhibitor domain binding in CACNA1D, Förster resonance energy transfer in living cells, …; HEK cells, CFP/YFP FRET ICDI-IQ, plate reader, 10 min; percent FRET-ratio fall versus neutral wells; inhibition, % at 12.3 µM; actives 0.098% (n = 340,000); AID 743397;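 active = mean replicate inhibition of at least 30% and at least 1% of replicates passing that level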;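 also: 0% = median of the neutral control wells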
# ARNT-TACC3 inh: disruptors of ARNT/TACC3 protein interaction, primary screen, biochemical, AlphaScreen, single concentration; Transforming acidic coiled-coil-containing protein 3 (Homo sapiens), Q9Y6A5; AlphaScreen His-ARNT PAS-B/GST-TACC3 binding, luminescence; TACC3 fragment carries E629A point mutation; inhibition, % at 9.99 µM; actives 0.66% (n = 390,000);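 active = mean inhibition of replicates at least 50% and at least half of replicates each reaching 50%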;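 also: 0% = complete ARNT plus TACC3 wells and 100% = ARNT alone without TACC3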
# An asterisk follows results filed as active; · = no result shown.
SMILES,CAL PDZ FP-1,CAL PDZ FP-2,CaV13 FRET inh,ARNT-TACC3 inh
O=C(CSc1ccc2nnc(-c3ccccn3)n2n1)Nc1nccs1,-1,3,-6,60*
Oc1c(I)cc(Cl)c2cccnc12,-1,-1,-5,6
C[C@@H]1CN([C@H](C)CO)C(=O)c2cc(NS(=O)(=O)c3ccccc3)ccc2O[C@H]1CN(C)Cc1ccncc1,·,·,·,-6
Cc1ccc(S(=O)(=O)N[C@H]2CC[C@@H](CCn3cc(-c4cccnc4)nn3)O[C@@H]2CO)cc1,·,·,·,-1
COc1ccc(COC[C@]23NC(=O)N[C@H](c4ccccc4O2)[C@H]3CO)cc1,·,·,·,-4
CC(C)NC(=O)C1CCN(C2CCN(Cc3nc(C(C)C)cs3)CC2)CC1,-2,·,3,-1
O=C(NNC(=O)c1ccc(NC(=O)c2ccccc2)cc1)c1ccc(F)cc1,-1,48*,·,-10
COc1ccc(-n2nc(C(=O)NCC(=O)N3CCC(C)CC3)c3ccccc3c2=O)cc1,-2,47*,-18,4
Cc1c(N=Cc2c(O)n(C3CCCCC3)c(=O)[nH]c2=O)c(=O)n(-c2ccccc2)n1C,-1,-3,·,-1
CC(C)C#Cc1ccc2c(c1)O[C@@H](CN(C)CC1CCOCC1)[C@@H](C)CN([C@@H](C)CO)S2(=O)=O,·,·,·,23
COc1ccnc(CSC(N)=Nc2ccccc2OC)c1,0,-5,·,62*
CC(C)NC(=O)N(C)C[C@H]1Oc2ccc(N(C)C)cc2CC(=O)N([C@H](C)CO)C[C@@H]1C,·,·,·,4
CN1CCN(C(=O)C[C@H]2CC[C@@H](NC(=O)c3ccc4c(c3)OCO4)[C@@H](CO)O2)CC1,·,·,·,-3
CCC1Oc2ccc(C)cc2N(CC(=O)NCCCN2CCCC2)C1=O (stereo not drawn),0,36*,-4,·
COc1ccccc1/C=N\NC(=O)c1c(C)nc2ccc(Cl)cn12,-1,1,-4,5
O=[N+]([O-])c1cc([N+](=O)[O-])c2cccnc2c1Oc1ccccc1O,-1,-1,-16,31
COc1ccccc1NC(=O)CSc1ccc2nnc(-c3cccnc3)n2n1,0,·,-7,71*
O=C(O)c1ccccc1NS(=O)(=O)c1cccc(-n2sc3ccccc3c2=O)c1,0,34*,-3,-4
COc1ccc(NC(=O)N[C@H]2CC[C@@H](CCNC(=O)CCN3CCCCC3)O[C@@H]2CO)cc1,·,·,·,8
CCOC(=O)C1=C(C)NC(C)=C(C(=O)OCC)C1c1ccco1,0,·,-19,-6
COc1cnc(-c2ccccn2)nc1Oc1ccccc1,0,-4,-5,82*
Cc1cc(=O)[nH]c(N/N=C/c2ccccn2)n1,1,-6,-15,19
COc1ccccc1C(=O)NCCC(=O)NCC1CCCCC1,5,79*,-9,-3
O=C1CCCCCC1C1(O)C(=O)Nc2ccc(Br)cc21 (stereo not drawn),-2,57*,-4,-9
CC1CN(C(=O)c2cc(S(=O)(=O)N3CCCC3)ccc2Cl)CC(C)O1 (stereo not drawn),-2,-2,·,-5
CC=Cc1ccc2n(c1=O)C[C@@H]1[C@@H](CO)[C@H](C(=O)NCc3ccccc3F)N(S(C)(=O)=O)[C@H]21 (mixture of isomers),·,·,·,-13
Nc1c(C(=O)OCC(=O)Nc2cccc([N+](=O)[O-])c2)[nH]c(=O)[nH]c1=O,0,·,·,16*
COc1ccccc1C(=O)NCCC(=O)NC1CCCCCC1,0,·,-3,6
COc1cccc(S(=O)(=O)N(C)C[C@@H]2OCc3ccccc3-c3ccccc3C(=O)N([C@H](C)CO)C[C@H]2C)c1,·,·,·,10
C[C@H]1CN([C@@H](C)CO)C(=O)c2c(c3ccccc3n2C)-c2ccccc2CO[C@H]1CN(C)S(=O)(=O)c1ccc(F)cc1,·,·,·,4

# Assay outcomes: PubChem BioAssay, Broad Institute
